SENP8 block-1: SENP8 protease inhibition | inhibition, % at 10 µM | Q96LD8 | 330,000 tested, 1.2% active | AID 2540 | purified SENP8, Z-RLRGG-aminoluciferin cleavage, luminescence; in the data active = inhibition above about 50%
UBC13 inh: inhibitors of human UBC13 polyubiquitin chain formation; TR-FRET; inhibition, % at 20 µM; 330,000 tested, 0.47% active; AID 485273; in the data active = inhibition above about 45%, passing the limit was not always enough
Apaf1 inhib: blocks human Apaf-1 apoptosome activity | reconstituted apoptosome caspase-3 activity, DEVD-Rh110 fluorescence | 330,000 tested, 0.71% active | inhibition, % at 20 µM | AID 489030; active = inhibition of at least 40% at 20 µM;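 also: plate controls were DMSO wells for no effect and DEVD-CHO caspase inhibitor wells for full effect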
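System: reconstituted apoptosome with Apaf-1, cytochrome c, caspase-9, procaspase-3, dATP; Signal: Rh110 fluorescence intensity; Schedule: 30 min compound preincubation, 50 min activation, room temperature; Reagent: cytochrome c trigger plus (Z-DEVD)2-Rh110 caspase-3 substrate.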
SENP7 inh: inhibitors of human SENP7 protease; inhibition, % at 5 µM; recombinant SENP7, Z-RLRGG-aminoluciferin luminescence, 40 min; Q9BQF6; 330,000 tested, 1.5% active; AID 434973;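 active = inhibition above about 50% at the single test dose, limit read from the data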;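 also: plate controls were DMSO with enzyme for no effect and no enzyme buffer wells for full effect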
SENP6 inh: SENP6 protease inhibition | Q9GZR1 | Recombinant SENP6 catalytic domain, aminoluciferin luminescence | inhibition, % at 10 µM | 330,000 tested, 1.8% active | AID 2599;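 active = inhibition above about 50% at the single tested dose, limit read from the data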;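 also: plate controls were DMSO wells with enzyme for no effect and DMSO wells lacking enzyme for full effect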
Target sequence (Q9GZR1 628-1112 limits assumed): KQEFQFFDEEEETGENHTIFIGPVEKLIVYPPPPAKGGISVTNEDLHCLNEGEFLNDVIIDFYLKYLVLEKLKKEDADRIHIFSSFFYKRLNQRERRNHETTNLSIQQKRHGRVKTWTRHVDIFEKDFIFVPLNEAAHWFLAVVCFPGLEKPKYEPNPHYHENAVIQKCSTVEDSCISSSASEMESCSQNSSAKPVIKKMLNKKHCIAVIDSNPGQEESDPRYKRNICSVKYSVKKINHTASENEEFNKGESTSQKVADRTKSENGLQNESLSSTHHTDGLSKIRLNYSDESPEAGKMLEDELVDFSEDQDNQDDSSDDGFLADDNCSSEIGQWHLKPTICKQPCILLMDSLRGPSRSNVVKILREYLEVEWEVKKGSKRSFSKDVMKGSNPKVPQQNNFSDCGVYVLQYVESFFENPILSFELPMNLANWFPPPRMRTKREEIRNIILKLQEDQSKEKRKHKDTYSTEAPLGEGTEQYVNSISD
SENP8 block-2: SENP8 (human) protease inhibition | 360,000 tested, 0.64% active | Q96LD8 | AID 602440 | recombinant SENP8, Nedd8 substrate fluorescence | inhibition, % at 20 µM; in the data active = inhibition mostly above about 40%, no sharp cut-off; inactive = mostly below about 27%
SENP8 conf: confirmation of human SENP8 protease inhibitors | inhibition, % at 12.5 µM | AID 488912 | Recombinant SENP8, Z-RLRGG-aminoluciferin luminescence, 60 min | 6,200 tested, 40% active | shares compounds with SENP7 inh;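 active = mean inhibition across replicates above about 50%, limit read from the data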
SENP6 confirm: human SENP6 inhibition, confirmed | AID 488915 | inhibition, % at 12.5 µM | shares compounds with SENP7 inh | recombinant SENP6, Z-RLRGG-aminoluciferin luminescence | 6,200 tested, 58% active
SENP7 confirm: human SENP7 inhibition, confirmed; AID 488917; 6,200 tested, 69% active; inhibition, % at 12.5 µM; recombinant SENP7, Z-RLRGG-aminoluciferin luminescence, 40 min; shares compounds with SENP7 inh
Casp3 SENP sel: selectivity test for SENP inhibitors: human caspase-3 inhibition; shares compounds with SENP7 inh; purified caspase-3, Z-DEVD-aminoluciferin luminescence, 60 min; inhibition, % at 12.5 µM; 6,200 tested, 60% active;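 active = mean inhibition above about 50%, limit read from the data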;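 also: plate controls were enzyme with DMSO for no effect and wells without caspase-3 for full effect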
Luc interf: interferes with luciferase luminescence in SENP counter-screen; 6,200 tested, 39% active; inhibition, % at 12.5 µM; AID 488919; shares compounds with SENP7 inh; Pre-incubated SENP8/Z-RLRGG-aminoluciferin, luciferase luminescence interference;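 active = mean inhibition above about 50% when retested at one dose, limit read from the data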;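 also: plate controls were DMSO wells with completed reaction for no effect and substrate without enzyme for full effect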
Active calls of the source: *; x = not tested or not shown. Shown are actives, neighbours in structure and some others; about 3.1% of the full set was active somewhere.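 The calls were made as follows, unless noted: active = mean inhibition above about 50% in the one-dose retest (limit read from the data); inactive = the rest.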

SMILES	SENP8 block-1	UBC13 inh	Apaf1 inhib	SENP7 inh	SENP6 inh	SENP8 block-2	SENP8 conf	SENP6 confirm	SENP7 confirm	Casp3 SENP sel	Luc interf
CSc1ccc(/C=N/NC(=O)c2cccs2)cc1	74*	5	3	88*	83*	-385	26	66*	98*	86*	85*
C[C@H](c1ccccc1)N1C[C@@H](COCc2ccccc2)Oc2cc(N3CC[C@@H](N(C)C)C3)ccc2S1(=O)=O	x	x	x	x	x	-3	x	x	x	x	x
O=C(NCCCN1CCOCC1)c1cccc(S(=O)(=O)N2CCc3ccccc32)c1	x	x	x	x	x	16	x	x	x	x	x
COc1ccc(NC(=O)C=C(C)C)cc1Cl	93*	1	-6	4	94*	12	4	94*	100*	96*	94*
COc1ccc(-c2cc3nc(C)n(N)c(=O)c3s2)cc1	97*	12	-19	100*	99*	-432	99*	100*	103*	98*	99*
O=C(Nc1nnc(Cc2ccccc2F)s1)Nc1ccccc1F	-4	-3	2	85*	15	0	10	11	5	0	0
CCOC(=O)C1(C)CCCN(C(=O)c2ccc3c(c2)CCO3)C1 (stereo not drawn)	x	x	x	x	x	8	x	x	x	x	x
N/C(=N\OC(=O)Nc1ccc(Cl)cc1)c1ncc(C(F)(F)F)cc1Cl	-5	17	3	5	-22	20	x	x	x	x	x
COc1cc([N+](=O)[O-])c(C)cc1NC(=O)c1ccc(OC)c(OC)c1	x	x	x	x	x	21	x	x	x	x	x
OC[C@@H]1CN(CCN2CCOCC2)C[C@H](n2cnc3c(NC4CCCC4)ncnc32)O1	x	x	x	x	x	7	x	x	x	x	x
CC(C)NC(=O)c1nc2ccccc2s1	-7	-4	-12	-3	-14	15	x	x	x	x	x
CN(C)c1cccc2c1c(NC(=O)Nc1ccc(F)cc1F)nn2C	7	-5	-4	11	24	-3	x	x	x	x	x
Cc1cccc(Nc2nc(-c3cccs3)cs2)n1	89*	9	15	81*	90*	-10	8	96*	102*	76*	87*
Cc1oc2ccc(OCc3c(F)cccc3Cl)cc2c1C(=O)O	-8	-4	1	-10	-18	7	x	x	x	x	x
COc1ccc(N(C)S(=O)(=O)c2cccc(C(=O)OCC(=O)Nc3cc(C)ccc3OC)c2)cc1	x	x	x	x	x	12	x	x	x	x	x
Cc1ccc(C(=O)Nc2ccc3c(c2)OCO3)o1	1	-4	0	32	50*	17	26	21	67*	77*	52*
CCCCOc1ccc(-c2nc(-c3cccnc3)no2)cc1	64*	11	11	79*	81*	20	-5	6	23	6	7
O=C(N/N=C/c1ccccn1)c1cc(-c2cccc3ccccc23)n[nH]1	-3	-10	10	1	-3	11	x	x	x	x	x
COc1cc(C(=O)N=c2sc3c(C)ccc(OC)c3n2C)cc(OC)c1OC	8	38	7	77*	24	-397	7	6	23	0	-11
COc1ccc(OC)c(CN2CCN(C(=O)c3cccc(S(=O)(=O)N(C)c4ccccc4)c3)CC2)c1	x	x	x	x	x	-18	x	x	x	x	x
Cn1cccc1C(=O)NC(=O)COC(=O)C12CC3CC(CC(O)(C3)C1)C2	42	2	-2	62*	54*	-7	62*	58*	82*	84*	2
CCc1ccc2oc(-c3cc(N)cc(C)c3O)nc2c1	75*	-19	10	54*	79*	-110	35	50*	78*	58*	7
COC(=O)c1ccc2c(c1O)C(=O)c1ccccc1C2=O	44	-130	17	44	71*	27	41	55*	66*	74*	10

Assay outcomes deposited in PubChem BioAssay by Sanford-Burnham Center for Chemical Genomics.
